Data as given in publication PMC8245912 (Acta Pharmaceutica Sinica. B, 2020).
Where two headings read alike, the source gives them in different places. Peptide text beside a SMILES is read from it. * marks the point of attachment. Cbz = O=C(OCc1ccccc1)*

How the values were obtained:
MDM2 = MDM2 (Homo sapiens, UniProt Q00987); assay: Western blotting of MDM2 degradation in A549 cells; assay type: cell-based; details: for MDM2 degradation (result in words): Western blotting, Fig. 2B
[1] = system: HCT116 (colon cancer) cells; assay: CCK-8 antiproliferative assay, HCT116; assay type: cell-based; details: Homo sapiens, HCT-116, read-out: IC50 HCT116
[2] = system: HepG2 (liver cancer) cells; assay: CCK-8 antiproliferative assay, HepG2; assay type: cell-based; details: Homo sapiens, HepG2, read-out: IC50 HepG2
[3] = system: MCF-7 (breast cancer) cells; assay: CCK-8 antiproliferative assay, MCF-7; assay type: cell-based; details: Homo sapiens, MCF7, read-out: IC50 MCF-7
MDM2‒P53 = MDM2‒P53 (Homo sapiens, UniProt Q00987); assay: fluorescence polarization; assay type: binding; details: for Ki: MDM2‒P53 Ki, FP binding assay, Table 1
A549 (lung cancer) cells = assay: CCK-8 antiproliferative assay, A549; assay type: cell-based; details: Homo sapiens
A549 cells = assay: apoptosis assay, flow cytometry with Annexin V/PI double staining; assay type: cell-based, human; details: for apoptosis: 5.0 μmol/L, 24 h treatment
P53 = assay: Western blotting of P53 expression in A549 cells; assay type: cell-based, human
Caco-2 cells = assay type: in vitro ADME
HCT116 (P53+) cells = assay: CCK-8 assay, P53-wild HCT116; assay type: cell-based; details: Homo sapiens, HCT-116, read-out: IC50 HCT116 (P53+)
HCT116 (P53‒) cells = assay: CCK-8 assay, P53-deleted HCT116; assay type: cell-based; details: Homo sapiens, HCT-116, read-out: IC50 HCT116 (P53‒)
A549 xenograft = assay: in vivo A549 xenograft assay; design: species or system mouse; details: A549 xenograft nude mice, intraperitoneal 20 mg/kg twice-daily, 21 days
Procedure, shortened: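 Female BALB/c nude mice (6–7 weeks, 18–20 g) received 5.0 × 10^6 A549 cells subcutaneously in the flank. At mean tumour volume 100 mm3 they were randomised, 5 per group. Intraperitoneal dosing ran twice daily for 21 days; vehicle was normal saline. Calipers measured tumours every three days: V = A×B²/2, TGI = (1 − Vtreat/Vcontrol) × 100. Analysis used mean ± SEM and one-way ANOVA.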

[4] = A549, 72 h, read-out: IC50 A549

Row | Structure (SMILES) | MDM2 degradation (result in words) (MDM2) | IC50 [1] | IC50 [2] | IC50 [3] | Ki (MDM2‒P53) | IC50 (A549 (lung cancer) cells; [4]) | further results
1 | CCOc1cc(C(C)(C)C)ccc1C1=N[C@@H](c2ccc(Cl)cc2)[C@@H](c2ccc(Cl)cc2)N1C(=O)N1CCN(C(=O)CCCCCC(=O)N2CCN(C(=O)N3C(c4ccc(C(C)(C)C)cc4OCC)=N[C@@H](c4ccc(Cl)cc4)[C@H]3c3ccc(Cl)cc3)CC2)CC1 (relative stereo) [Compound 10a, 1,7-Bis(4-(2-(4-(tert-butyl)-2-ethoxyphenyl)-cis-4,5-bis(4-chlorophenyl)-4,5-dihydro-1H-imidazole-1-carbonyl)piperazin-1-yl) heptane-1,7-dione] | no degradation | 2.5 ± 1 µM | 1.5 ± 0.05 µM | 2.1 µM | 650 ± 170 nM | 2.1 ± 0.1 µM | 
2 | CCOc1cc(C(C)(C)C)ccc1C1=N[C@@H](c2ccc(Cl)cc2)[C@@H](c2ccc(Cl)cc2)N1C(=O)N1CCN(C(=O)COCCOCC(=O)N2CCN(C(=O)N3C(c4ccc(C(C)(C)C)cc4OCC)=N[C@@H](c4ccc(Cl)cc4)[C@H]3c3ccc(Cl)cc3)CC2)CC1 (relative stereo) [Compound 10e, 2,2′-(Ethane-1,2-diylbis(oxy)) bis(1-(4-(2-(4-(tert-butyl)-2-ethoxyphenyl)-cis-4,5-bis(4-chlorophenyl)-4,5-dihydro-1H-imidazole-1-carbonyl)piperazin-1-yl)ethan-1-one)] |  | 3.9 ± 0.7 µM | 4.6 ± 0.8 µM | 7.4 ± 0.51 µM | 1500 ± 820 nM | 6.6 ± 1 µM | 
3 | CC(C)C[C@@H](C=O)NC(=O)[C@H](CC(C)C)NC(=O)[C@H](CC(C)C)NC(=O)OCc1ccccc1 [MG132, reference compound] (Cbz-Leu-Leu-Leu-aldehyde) |  |  |  |  |  |  | toxic effect on A549 cells (result in words) (A549 cells; 0.2 μmol/L, incubation for 24 h): no toxic effect
4 | CCOc1cc(C(C)(C)C)ccc1C1=N[C@@H](c2ccc(Cl)cc2)[C@@H](c2ccc(Cl)cc2)N1C(=O)N1CCN(CC(=O)NCCOCCOCCOCCNC(=O)CN2CCN(C(=O)N3C(c4ccc(C(C)(C)C)cc4OCC)=N[C@@H](c4ccc(Cl)cc4)[C@H]3c3ccc(Cl)cc3)CC2=O)C(=O)C1 (relative stereo) [Compound 11a, N,N′-(((Oxybis(ethane-2,1-diyl))bis(oxy))bis(ethane-2,1-diyl))bis(2-(4-(2-(4-(tert-butyl)-2-ethoxyphenyl)-cis-4,5-bis(4-chlorophenyl)-4,5-dihydro-1H-imidazole-1-carbonyl)-2-oxopiperazin-1-yl)acetamide)] | dose-dependently induced MDM2 protein cleavage | 1.9 ± 0.11 µM | 3.3 ± 0.31 µM | 2.9 ± 0.6 µM |  | 1 ± 0.1 µM | MDM2 degradation (MDM2; 2 μmol/L, 24 h): > 95%; MDM2 degradation rescue by proteasome inhibitor MG132 (result in words) (MDM2; Fig. 4F): MG132 blocked the MDM2 degradation; time at which depletion of MDM2 was observed (MDM2; time course degradation, Fig. 4D): ≤ 2 h; P53 protein expression (result in words) (P53): increased the P53 protein expression; cellular permeability (result in words) (Caco-2 cells): low permeability; IC50 (HCT116 (P53+) cells): 1900 ± 670 nM; fold more potent MDM2‒P53 competitive binding than positive control 1 (MDM2‒P53; ratio of Ki vs compound 1): ~1.5 fold; IC50 (HCT116 (P53‒) cells): > 50 µM; IC50 (A549 (lung cancer) cells; A549, read-out: IC50 A549): 1.4 ± 0.31 µM; apoptosis in combination with MG132 (A549 cells; A549 cells, 5.0 μmol/L compound + MG132 0.2 μmol/L): 15.81%; apoptosis (A549 cells; A549 cells): 23.49%
5 | CCOc1cc(C(C)(C)C)ccc1C1=N[C@@H](c2ccc(Cl)cc2)[C@@H](c2ccc(Cl)cc2)N1C(=O)N1CCN(CC(=O)NCCOCCNC(=O)CN2CCN(C(=O)N3C(c4ccc(C(C)(C)C)cc4OCC)=N[C@@H](c4ccc(Cl)cc4)[C@H]3c3ccc(Cl)cc3)CC2=O)C(=O)C1 (relative stereo) [Compound 11c, N,N′-(Oxybis(ethane-2,1-diyl))bis(2-(4-(2-(4-(tert-butyl)-2-ethoxyphenyl)-cis-4,5-bis(4-chlorophenyl)-4,5-dihydro-1H-imidazole-1-carbonyl)-2-oxopiperazin-1-yl)acetamide)] |  | 7.4 ± 2.1 µM | 12 ± 3.7 µM | 14 ± 3.7 µM | 12000 ± 1900 nM | 9.3 ± 1.7 µM | 
6 | CCOc1cc(C(C)(C)C)ccc1C1=N[C@@H](c2ccc(Cl)cc2)[C@@H](c2ccc(Cl)cc2)N1C(=O)N1CCN(C(=O)COCCOCCOCC(=O)N2CCN(C(=O)N3C(c4ccc(C(C)(C)C)cc4OCC)=N[C@@H](c4ccc(Cl)cc4)[C@H]3c3ccc(Cl)cc3)CC2)CC1 (relative stereo) [Compound 10f, 2,2′-((Oxybis(ethane-2,1-diyl))bis(oxy))bis(1-(4-(2-(4-(tert-butyl)-2-ethoxyphenyl)-cis-4,5-bis(4-chlorophenyl)-4,5-dihydro-1H-imidazole-1-carbonyl)piperazin-1-yl)ethan-1-one)] | dose-dependently induced MDM2 protein cleavage | 1.3 ± 0.1 µM | 1.2 ± 0.2 µM | 4.7 ± 0.81 µM | 220 ± 70 nM | 1.3 µM | P53 protein expression (result in words) (P53): increased the P53 protein expression
7 | CCOc1cc(C(C)(C)C)ccc1C1=N[C@@H](c2ccc(Cl)cc2)[C@@H](c2ccc(Cl)cc2)N1C(=O)N1CCN(CC(=O)NCCOCCOCCNC(=O)CN2CCN(C(=O)N3C(c4ccc(C(C)(C)C)cc4OCC)=N[C@@H](c4ccc(Cl)cc4)[C@H]3c3ccc(Cl)cc3)CC2=O)C(=O)C1 (relative stereo) [Compound 11b, N,N′-((Ethane-1,2-diylbis(oxy))bis(ethane-2,1-diyl))bis(2-(4-(2-(4-(tert-butyl)-2-ethoxyphenyl)-cis-4,5-bis(4-chlorophenyl)-4,5-dihydro-1H-imidazole-1-carbonyl)-2-oxopiperazin-1-yl)acetamide)] |  | 3.9 ± 1.6 µM | 7.3 ± 0.52 µM | 4.9 ± 0.2 µM | 1800 ± 940 nM | 6.6 ± 1 µM | 
8 | COc1ccc(C2=N[C@@H](c3ccc(Cl)cc3)[C@@H](c3ccc(Cl)cc3)N2C(=O)N2CCNC(=O)C2)c(OC(C)C)c1 [Compound 1, Nutlin-3, reference compound] | did not induce the degradation of MDM2 | 5 ± 0.9 µM | 8.9 ± 1 µM | 9.7 ± 1 µM |  | 7.9 ± 1.3 µM | IC50 (HCT116 (P53‒) cells): 19 ± 0.91 µM; IC50 (A549 (lung cancer) cells; A549, read-out: IC50 A549): 9.9 ± 1.3 µM; apoptosis (A549 cells; A549 cells): 10.94%; tumor growth inhibition (TGI) (A549 xenograft): 47.8%
9 | CCOc1cc(C(C)(C)C)ccc1C1=N[C@@H](c2ccc(Cl)cc2)[C@@H](c2ccc(Cl)cc2)N1C(=O)N1CCN(C(=O)CCCCCCCC(=O)N2CCN(C(=O)N3C(c4ccc(C(C)(C)C)cc4OCC)=N[C@@H](c4ccc(Cl)cc4)[C@H]3c3ccc(Cl)cc3)CC2)CC1 (relative stereo) [Compound 10b, 1,9-Bis(4-(2-(4-(tert-butyl)-2-ethoxyphenyl)-cis-4,5-bis(4-chlorophenyl)-4,5-dihydro-1H-imidazole-1-carbonyl)piperazin-1-yl) nonane-1,9-dione] |  | 5.7 ± 1.3 µM | 3.8 µM | 6.3 ± 1.1 µM | 1600 ± 960 nM | 6.3 ± 1.2 µM | 
